# System: Candida tropicalis
# Assay: Antifungal activity against Candida tropicalis cgmcc 2.3739 by broth microdilution method
# Format: functional
# In short: (§1)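 Serial twofold-style dilution in growth medium per NCCLS broth microdilution guidelines. Compounds dissolved in DMSO before dilution. Fluconazole and itraconazole served as positive controls. MIC was read as the lowest concentration that prevents visible fungal growth.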
row,Structure (SMILES),MIC [µg/mL]
1,CC(C)COC(=O)[C@H](Cn1ccnc1)NC(=O)c1cc(-c2ccc(F)cc2)on1,0.0312
2,CC(C)OC(=O)[C@H](Cn1ccnc1)NC(=O)c1cc(-c2ccc(Br)cc2)on1,0.0312
3,CC(C)OC(=O)[C@H](Cn1ccnc1)NC(=O)c1ccc(-c2ccccc2)nc1,1
4,Cc1nc(-c2ccccc2)sc1C(=O)N[C@@H](Cn1ccnc1)C(=O)OC(C)C,0.25
5,Cc1nc(-c2ccccc2)sc1C(=O)N[C@@H](Cn1ccnc1)C(=O)OCC(C)C,0.125
6,CC(C)COC(=O)[C@H](Cn1ccnc1)NC(=O)c1nc(-c2ccccc2)cs1,0.125
7,CC(C)OC(=O)[C@H](Cn1ccnc1)NC(=O)c1coc(-c2ccccc2)n1,8

# System: Candida albicans
# Assay: Antifungal activity against Candida albicans ATCC SC5314 by broth microdilution method
# Format: functional
# In short: as §1
row,Structure (SMILES),MIC [µg/mL]
1,CC(C)COC(=O)[C@H](Cn1ccnc1)NC(=O)c1cc(-c2ccc(F)cc2)on1,0.5
2,CC(C)OC(=O)[C@H](Cn1ccnc1)NC(=O)c1cc(-c2ccc(Br)cc2)on1,0.0625
3,CC(C)OC(=O)[C@H](Cn1ccnc1)NC(=O)c1ccc(-c2ccccc2)nc1,2
4,Cc1nc(-c2ccccc2)sc1C(=O)N[C@@H](Cn1ccnc1)C(=O)OC(C)C,2
5,Cc1nc(-c2ccccc2)sc1C(=O)N[C@@H](Cn1ccnc1)C(=O)OCC(C)C,0.25
6,CC(C)COC(=O)[C@H](Cn1ccnc1)NC(=O)c1nc(-c2ccccc2)cs1,> 16
7,CC(C)OC(=O)[C@H](Cn1ccnc1)NC(=O)c1coc(-c2ccccc2)n1,> 16

# System: Cryptococcus neoformans
# Assay: Antifungal activity against Cryptococcus neoformans cgmcc 2.3161 by broth microdilution method
# Format: functional
# In short: as §1
row,Structure (SMILES),MIC [µg/mL]
1,CC(C)COC(=O)[C@H](Cn1ccnc1)NC(=O)c1cc(-c2ccc(F)cc2)on1,0.5
2,CC(C)OC(=O)[C@H](Cn1ccnc1)NC(=O)c1cc(-c2ccc(Br)cc2)on1,2
3,CC(C)OC(=O)[C@H](Cn1ccnc1)NC(=O)c1ccc(-c2ccccc2)nc1,16
4,Cc1nc(-c2ccccc2)sc1C(=O)N[C@@H](Cn1ccnc1)C(=O)OC(C)C,16
5,Cc1nc(-c2ccccc2)sc1C(=O)N[C@@H](Cn1ccnc1)C(=O)OCC(C)C,8
6,CC(C)COC(=O)[C@H](Cn1ccnc1)NC(=O)c1nc(-c2ccccc2)cs1,2
7,CC(C)OC(=O)[C@H](Cn1ccnc1)NC(=O)c1coc(-c2ccccc2)n1,> 16

# System: Aspergillus fumigatus
# Assay: Antifungal activity against Aspergillus fumigatus GIM 3.524 by broth microdilution method
# Format: functional
# In short: as §1
row,Structure (SMILES),MIC [µg/mL]
1,CC(C)COC(=O)[C@H](Cn1ccnc1)NC(=O)c1cc(-c2ccc(F)cc2)on1,8
2,CC(C)OC(=O)[C@H](Cn1ccnc1)NC(=O)c1cc(-c2ccc(Br)cc2)on1,> 16
3,CC(C)OC(=O)[C@H](Cn1ccnc1)NC(=O)c1ccc(-c2ccccc2)nc1,> 16
4,Cc1nc(-c2ccccc2)sc1C(=O)N[C@@H](Cn1ccnc1)C(=O)OC(C)C,> 16
5,Cc1nc(-c2ccccc2)sc1C(=O)N[C@@H](Cn1ccnc1)C(=O)OCC(C)C,> 16
6,CC(C)COC(=O)[C@H](Cn1ccnc1)NC(=O)c1nc(-c2ccccc2)cs1,> 16
7,CC(C)OC(=O)[C@H](Cn1ccnc1)NC(=O)c1coc(-c2ccccc2)n1,> 16

# System: Candida albicans
# Assay: Antifungal activity against Candida albicans CPCC 400523 by broth microdilution method
# Format: functional
# In short: as §1
row,Structure (SMILES),MIC [µg/mL]
1,CC(C)COC(=O)[C@H](Cn1ccnc1)NC(=O)c1cc(-c2ccc(F)cc2)on1,2
2,CC(C)OC(=O)[C@H](Cn1ccnc1)NC(=O)c1cc(-c2ccc(Br)cc2)on1,0.25
3,CC(C)OC(=O)[C@H](Cn1ccnc1)NC(=O)c1ccc(-c2ccccc2)nc1,4
4,Cc1nc(-c2ccccc2)sc1C(=O)N[C@@H](Cn1ccnc1)C(=O)OC(C)C,2
5,Cc1nc(-c2ccccc2)sc1C(=O)N[C@@H](Cn1ccnc1)C(=O)OCC(C)C,1
6,CC(C)COC(=O)[C@H](Cn1ccnc1)NC(=O)c1nc(-c2ccccc2)cs1,> 16
7,CC(C)OC(=O)[C@H](Cn1ccnc1)NC(=O)c1coc(-c2ccccc2)n1,> 16

# Reference: ChEMBL document CHEMBL4118063, “Design, synthesis and evaluation of aromatic heterocyclic derivatives as potent antifungal agents” (Eur J Med Chem, 2017)
